This is an account of results in the RNAGym collection of RNA variant scans (doi:10.1126/science.aae0568).

Variants at the floor of the assay were thinned out. A value given as a limit tells only on which side of the number the result lay.

To fix the notation:
B1: tRNA (parent)
chain: GUUCCGUUGGCGUAAUGGUAACGCGUCUCCCUCCUAAGGAGAAGACUGCGGGUUCGAGUCCCGUACGGAACG

The series covers variants of B1. The experiment in a line: yeast fitness relative to wild type (ratio to wild type); higher = fitter; tRNA-Arg(CCU), competitive growth, 37 C, YPD. The gist of the method:
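A pool of Saccharomyces cerevisiae strains, each with a tRNA-Arg(CCU) gene variant at the native genomic locus, was competed in YPD at 37°C for 24 hours across six parallel replicates. The variants had been chemically synthesised at a 3% per-site mutation rate over 69 sites, and gene amplicons before and after competition were read by 100-nucleotide paired-end sequencing. Darwinian fitness relative to wild type rested on changes in genotype frequencies. Genotypes required ≥ 100 starting reads, and estimates < 0.5 were set to 0.5.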
G12C C46U C49G: the yeast fitness came to 0.622.

For the variant C31U U53C, the yeast fitness came out at 0.633.

Take U28G A43G: the yeast fitness was 0.643.

U19C G48A G50A: the yeast fitness stood at 0.693.

As for C5G A21G C27G C34G A43C C46G A70U, the yeast fitness worked out at 0.569.

For G23C C29G A43U G50A A70U, the yeast fitness is at most 0.5.

In the case of C4U C11A G12A A42U C49U G51A, the yeast fitness was at most 0.5.

With A42U A45U C49G U53A, the yeast fitness is at most 0.5.

With A42U U54A G58C, the yeast fitness stood at 0.599.

Consider C4U A21U U26G G58A, for which the yeast fitness was 0.522.

As to U32A A43G U64G, the yeast fitness was at most 0.5.

As for C4G C30G C33A C61G, the yeast fitness is at most 0.5.

In the case of A20G C33G G56A, the yeast fitness came out at 0.639.

For the variant U2G G52A, the yeast fitness was 0.774.

Regarding C27U G38C G39A A43C C60G A65C, the yeast fitness was at most 0.5.

Consider C4A G52A, for which the yeast fitness came to 0.884.

A43G A45U G63A: the yeast fitness was determined as 0.613.

For the variant U7A A36C G56A, the yeast fitness is at most 0.5.

Turning to A15C G41A G48C, the yeast fitness was 0.568.

Turning to C5G A15G C24G C60A, the yeast fitness was at most 0.5.

On to C34U A40C A42C G48A, for which the yeast fitness is at most 0.5.

Take U2G U3C A21C: the yeast fitness is at most 0.5.

Take G6U G68C: the yeast fitness stood at 0.794.

For the variant C5A G48C, the yeast fitness was 0.953.

U7A A15U: the yeast fitness was found to be 0.587.

Regarding C22U G68A, the yeast fitness came to 0.852.

For the variant A15U A37G A42C C49G C61U, the yeast fitness was at most 0.5.

As for A43U G48A U53A, the yeast fitness turned out to be 0.506.

Take U7G C27U C33U C66U: the yeast fitness was at most 0.5.

A45G A70G: the yeast fitness is 1.19.

On to U19A U26C, for which the yeast fitness was determined as 0.834.

Take A20G C34G C55G U59C C60U G67U: the yeast fitness is at most 0.5.

As to C11G C31A A42G A43G G68C, the yeast fitness was at most 0.5.

As for C5G G25A C61G, the yeast fitness amounted to 0.564.

With C5G U16A A43G G63U, the yeast fitness is 0.524.

As for U26C G68A, the yeast fitness is 0.863.

Turning to U16A A42C, the yeast fitness was found to be 0.854.

On to C5A A14C A43C, for which the yeast fitness was at most 0.5.

Take U8A C33U G67A: the yeast fitness was at most 0.5.

As to C24G C27U, the yeast fitness stood at 0.73.

As for C55A G56A, the yeast fitness came out at 0.514.

For C5G A15G U54A C55G, the yeast fitness was at most 0.5.

As to U3A C4A A21U, the yeast fitness was at most 0.5.

As for U8C C29G U35G C61U, the yeast fitness was at most 0.5.

A20G A43U G48A: the yeast fitness was 0.73.

For the variant A21U C66U, the yeast fitness came out at 0.78.

On to C27G C31A A37C, for which the yeast fitness is at most 0.5.

As to U8A A42U C62G, the yeast fitness is at most 0.5.

As to U19A G48A, the yeast fitness worked out at 1.05.

With G6A U26C G44C, the yeast fitness was at most 0.5.

Regarding U19C C29G A40C, the yeast fitness was at most 0.5.

As to A14C A15G A42G, the yeast fitness worked out at 0.738.

Turning to A45U G68U, the yeast fitness is 0.836.

In the case of C61U U64C, the yeast fitness came out at 0.902.

For the variant A21C C61G C62G, the yeast fitness was at most 0.5.

Turning to G12C G39A A57U, the yeast fitness is at most 0.5.

As to A40C A42U, the yeast fitness was 0.782.

For the variant G10C A69G, the yeast fitness was 0.51.

As to C5A A21C U54C, the yeast fitness was at most 0.5.

In the case of U26G C31G A40C C49U C66A, the yeast fitness was found to be 0.587.

For the variant U32G C33U A37G A43C, the yeast fitness is at most 0.5.

On to A20G U32A A43C U53G, for which the yeast fitness was 0.607.

With G9A C11U G48A, the yeast fitness came out at 0.715.

As for U2C G50C C60G, the yeast fitness is at most 0.5.

In the case of U13C A36C A43C C60A, the yeast fitness amounted to 0.566.

As to A14U G44C G51A A70U, the yeast fitness worked out at 0.596.

With G25C G39C G52C G58C, the yeast fitness is at most 0.5.

On to U7G C11G C30G C33G G48C C60A, for which the yeast fitness was at most 0.5.

In the case of C30G C31G U64C A65C, the yeast fitness was at most 0.5.

Regarding G6A C30U A37G, the yeast fitness is at most 0.5.

As for A36U U59C, the yeast fitness is 0.663.

As for U35C G39A, the yeast fitness was 0.886.

For the variant U2G C4U C62U G68U, the yeast fitness is at most 0.5.

For A21U C34A G50C, the yeast fitness amounted to 0.535.

U16A C27U G38A: the yeast fitness was at most 0.5.

With U3G C30G C49U, the yeast fitness is at most 0.5.

For C4U U7A U13A U32C G44C, the yeast fitness was 0.718.

As for U16G C29U, the yeast fitness turned out to be 0.806.

Regarding C61U A69G A70C, the yeast fitness was found to be 0.923.

As to U3A C5A C33G C34U C61G, the yeast fitness is at most 0.5.

In the case of U8C, the yeast fitness is 1.03.

With U3A C33U, the yeast fitness was determined as 0.791.

On to C11U G12A A14G U53C, for which the yeast fitness is at most 0.5.

With U2G C11U A45C U53G, the yeast fitness came to 0.583.

For the variant U2A A20U C34A C61U, the yeast fitness was at most 0.5.

G23A C29U C30A G67A: the yeast fitness is at most 0.5.

For U2A A45U, the yeast fitness was 0.863.

On to A15C A45G, for which the yeast fitness amounted to 0.583.

A43U C49U: the yeast fitness is 1.09.

For the variant U28C A37C U47C, the yeast fitness came out at 0.697.

Turning to A15C U16C C34G C46A C61U C66G, the yeast fitness is at most 0.5.

As for U13G C30A, the yeast fitness amounted to 0.715.

As for G18A A21U U32A G56A, the yeast fitness was determined as 0.561.

Consider G10C A15G U35A G44A A69C, for which the yeast fitness is at most 0.5.

C24G U53G A57G: the yeast fitness was 0.545.

In the case of U8C A20U A57G, the yeast fitness was at most 0.5.

C22U C24U C33U A40U: the yeast fitness was at most 0.5.

Take C11G A42G A45U U64C A70C: the yeast fitness is 0.527.

Take A15C A36G G56A C61U: the yeast fitness is at most 0.5.

In the case of G23A C49U G63A A65C, the yeast fitness was at most 0.5.

For the variant G17C U19C C24A U32C, the yeast fitness is at most 0.5.

Consider G38C A45U U54A C61U, for which the yeast fitness is at most 0.5.

With U7A G25C C27G C31U A45U C62U U64C, the yeast fitness is at most 0.5.

In the case of U19G A69C, the yeast fitness is 0.856.

For C5U U47A G48C G51A C61A, the yeast fitness worked out at 0.564.

Take C31A C34G: the yeast fitness was at most 0.5.

Regarding G9A U26G A69G A70C, the yeast fitness was at most 0.5.

Turning to C31G C34G C66A, the yeast fitness came to 0.568.

Regarding G10C U19A C30G A40C G67C, the yeast fitness was at most 0.5.

As for U2A U3A G63C, the yeast fitness was at most 0.5.

Regarding C22G C24U C29U A42U, the yeast fitness was at most 0.5.

In the case of C33U U47A, the yeast fitness came out at 0.829.

Regarding C24U G58C, the yeast fitness came to 0.89.

On to A43U G48A C62A C66G, for which the yeast fitness was 0.533.

Turning to C24U C34U U35G, the yeast fitness was at most 0.5.

Turning to C4G C31U C55A, the yeast fitness was at most 0.5.

Consider U2G A21G C49U, for which the yeast fitness worked out at 0.708.

Consider A20G C22A A42G, for which the yeast fitness was found to be 0.557.

Regarding A14G G17A G44C A65U, the yeast fitness is at most 0.5.

With G9C G25A, the yeast fitness came to 0.721.

For C4G U7C A20G C27A U59G, the yeast fitness was at most 0.5.

Regarding G9C G51C G52A, the yeast fitness is at most 0.5.

For the variant C34U A37U G58C, the yeast fitness was found to be 0.543.

For C5U C27U G41A, the yeast fitness was found to be 0.573.

In the case of U13A A14U C27G C46G, the yeast fitness stood at 0.553.

Turning to A37U U47A, the yeast fitness was found to be 0.796.

With U2G A15U, the yeast fitness worked out at 0.75.

For the variant U26A A57G C60U, the yeast fitness is at most 0.5.

Turning to A15U C31G G50C G58C, the yeast fitness amounted to 0.588.

As for C4U G12A A14G G18A C30G C46U, the yeast fitness was at most 0.5.

Consider G17A G52A, for which the yeast fitness came out at 0.549.

Take G6A G67C: the yeast fitness came out at 0.963.

In the case of G9A U16A A42C U53C A65C, the yeast fitness is at most 0.5.

For C11U A14U C27U A40G, the yeast fitness is at most 0.5.

Consider U2A A70U, for which the yeast fitness was 1.06.

With G10C C22A C24G U53A, the yeast fitness was 0.547.

For the variant U32C G63C, the yeast fitness amounted to 0.759.

Turning to G25C C31G C62U, the yeast fitness stood at 0.737.

Consider C31A G48A C66U, for which the yeast fitness is 0.646.

Consider A36U G48C C49G, for which the yeast fitness was at most 0.5.

Turning to U13C A20G C31U, the yeast fitness is 0.777.

On to C66U A69G, for which the yeast fitness came out at 0.801.

Turning to C22A A57G C60A, the yeast fitness is at most 0.5.

Turning to C4U C11G A45U, the yeast fitness was 0.545.

In the case of G25C G52A, the yeast fitness turned out to be 0.748.

Regarding U7A G23A C55A C61A, the yeast fitness was at most 0.5.

For C24U U26C A57U, the yeast fitness is at most 0.5.

Consider C4A A15C C27G C62G, for which the yeast fitness was at most 0.5.

For the variant G25C A42U, the yeast fitness is 0.869.

U3A A40C C60U C62G: the yeast fitness is at most 0.5.

For the variant U16C G25A C27A C29U G44A C55A, the yeast fitness was at most 0.5.

With A20U G38C A45C C60G, the yeast fitness is at most 0.5.

As for A42U C61G A65U, the yeast fitness is at most 0.5.

On to U3A U7G A14U G25A G41C C46U C61A, for which the yeast fitness was determined as 0.519.

Regarding A14U A20C G23A C46A U64C, the yeast fitness is at most 0.5.

Regarding A21U C22A G38C U54G C60A, the yeast fitness was 0.846.

In the case of A21G G56C A65G, the yeast fitness amounted to 0.583.

In the case of A21G U53A, the yeast fitness is 0.651.

Turning to C24G A36C U54G, the yeast fitness was at most 0.5.

As to U26A C33A A45C, the yeast fitness was 0.55.

Consider U3G C62U, for which the yeast fitness amounted to 0.873.

Turning to G12A C22G A43G C55A, the yeast fitness was at most 0.5.

Turning to A15G C30G C55A, the yeast fitness is at most 0.5.

As to U3C C27U C31U, the yeast fitness is 0.787.

With A14C A21C C24U A36U A43U G58C, the yeast fitness was at most 0.5.

Regarding C5G G12A, the yeast fitness amounted to 0.932.

As for G9A G10C G17A G25A, the yeast fitness is at most 0.5.
